Sampled rows, rich in hits. Any-hit rate of the full collection: about 1.9%.
Runt-CBFb FRET: Runt domain-CBFb interaction inhibition; Q01196+Q13951; Cerulean-Runt/Venus-CBFb FRET ratio 530/480, 1 h; inhibition, % at 20 µM; 0.46% of 220,000 active; AID 1496;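 active = inhibition over about 50% at 20 µM in the single-dose screen, limit read from the data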;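 note: 0% = DMSO wells and 100% = excess unlabeled CBFb competitor control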
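test system = Cerulean-Runt domain fusion protein, energy donor | probe or stimulus = Venus-CBFb binding partner, 100 nM | incubation = two 1 h room-temperature incubations shielded from light | detection = fluorescence energy transfer, 422 nm excitation, 530/480 nm emission | measure = loss of energy transfer signal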
RanGTP-Imp inh: inhibitors of RanGTP-importin-beta interaction, primary screen, biochemical, FRET, CFP-Ran, YFP-importin-beta, homogeneous | inhibition, % (no concentration beside the values) | 1.1% of 300,000 active | cell-free CFP-Ran/YFP-importin-beta FRET ratio;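 active = more than half of the replicate wells show a fall in the fluorescence ratio signal beyond about 16%, limit read from the data, passing the limit was not always enough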;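 note: 0% = DMSO wells and 100% = Ran loaded with GDP instead of GTP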
HDAC3 inhib: inhibitors of human histone deacetylase 3. 0.15% of 320,000 active. inhibition, % at 8.3 µM. O15379. recombinant HDAC3, fluorogenic peptide/trypsin coupled, fluorescence; in the data active = inhibition above about 26%, passing the limit was not always enough
LANA-H2B inh: blocks KSHV LANA binding to histone H2A/H2B; inhibition, % (no concentration beside the values); 0.6% of 320,000 active; cell-free LANA-H2A/H2B peptide, fluorescence polarization; Q9QR71; in the data active = inhibition mostly above about 10%, no sharp cut-off; inactive = mostly below about 6.7%
Target sequence (Q9QR71 whole entry, looked up): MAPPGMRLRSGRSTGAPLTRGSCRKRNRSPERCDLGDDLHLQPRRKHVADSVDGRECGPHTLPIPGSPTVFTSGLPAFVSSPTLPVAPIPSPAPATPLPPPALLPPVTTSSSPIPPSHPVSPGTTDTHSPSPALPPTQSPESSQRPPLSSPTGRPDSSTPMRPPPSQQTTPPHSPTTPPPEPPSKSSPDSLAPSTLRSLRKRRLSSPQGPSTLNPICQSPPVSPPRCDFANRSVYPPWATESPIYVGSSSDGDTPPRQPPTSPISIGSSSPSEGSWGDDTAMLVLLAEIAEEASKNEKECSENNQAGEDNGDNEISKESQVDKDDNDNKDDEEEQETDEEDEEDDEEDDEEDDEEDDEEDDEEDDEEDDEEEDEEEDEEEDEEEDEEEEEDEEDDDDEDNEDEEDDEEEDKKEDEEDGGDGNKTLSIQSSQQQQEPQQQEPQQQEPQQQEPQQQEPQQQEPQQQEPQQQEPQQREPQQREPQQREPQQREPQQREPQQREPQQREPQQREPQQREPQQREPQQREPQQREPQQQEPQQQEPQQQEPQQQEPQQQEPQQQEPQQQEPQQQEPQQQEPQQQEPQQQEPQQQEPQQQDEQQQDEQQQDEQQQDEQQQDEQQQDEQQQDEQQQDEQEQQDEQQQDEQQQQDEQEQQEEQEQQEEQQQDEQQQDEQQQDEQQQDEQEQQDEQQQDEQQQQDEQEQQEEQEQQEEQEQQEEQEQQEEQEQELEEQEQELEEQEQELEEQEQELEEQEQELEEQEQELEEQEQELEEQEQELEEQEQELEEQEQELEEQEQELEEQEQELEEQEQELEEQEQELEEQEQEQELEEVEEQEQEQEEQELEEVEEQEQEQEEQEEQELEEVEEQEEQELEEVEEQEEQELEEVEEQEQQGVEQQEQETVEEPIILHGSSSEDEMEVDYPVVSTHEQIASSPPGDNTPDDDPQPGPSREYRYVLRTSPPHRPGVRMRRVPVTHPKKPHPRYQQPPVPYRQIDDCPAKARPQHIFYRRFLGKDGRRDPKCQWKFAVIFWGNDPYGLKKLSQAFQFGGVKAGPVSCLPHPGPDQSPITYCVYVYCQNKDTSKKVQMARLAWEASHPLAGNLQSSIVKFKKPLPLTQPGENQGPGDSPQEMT
CaV13 FRET inh: Disruptors of the CACNA1D IQ motif to Ca2+-dependent inactivation inhibitor domain association, primary screening, Förster resonance energy transfer in intact living … | HEK cells, CFP/YFP FRET ICDI-IQ, plate reader, 10 min; percent FRET-ratio fall versus neutral wells | inhibition, % at 12.3 µM | 0.098% of 340,000 active | AID 743397;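 active = mean replicate inhibition of at least 30% and at least 1% of replicates passing that level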;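 note: 0% = median of the neutral control wells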
Runt-SMMHC FRET: inhibitors of human RUNX1 Runt domain binding to CBFb-SMMHC; Q01196+Q13951; Cerulean-Runt/Venus-CBFb-SMMHC FRET ratio 530/480, 1 h; inhibition, % at 20 µM; 0.74% of 220,000 active; AID 1434;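 active = mean inhibition across duplicate retests at 20 µM reaching about 50%, limit read from the data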;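 note: 0% = DMSO wells and 100% = wells with excess untagged CBFb-SMMHC; inhibitors lower the FRET ratio by blocking Runt binding to CBFb-SMMHC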
* hit, by the source's call.

Results for Cc1ccc(NC(=O)CN(C)C(=O)CSc2nc(C)cs2)cc1 ?
Runt-CBFb FRET: 1; RanGTP-Imp inh: -1; HDAC3 inhib: -7; LANA-H2B inh: 1; CaV13 FRET inh: -2; Runt-SMMHC FRET: 1

Results for O=C(NCCc1nc2ccccc2[nH]1)/C(=C/c1ccco1)NC(=O)c1ccccc1Br ?
Runt-CBFb FRET: 0; RanGTP-Imp inh: -1; HDAC3 inhib: 3; LANA-H2B inh: 14*; CaV13 FRET inh: -1; Runt-SMMHC FRET: -4

Results for COc1cc(C(=O)Nc2nnc(Cc3ccccc3)s2)cc(OC)c1OC ?
RanGTP-Imp inh: -5; HDAC3 inhib: 8; LANA-H2B inh: -2; CaV13 FRET inh: -3

How did CCOc1ccccc1Oc1c(C)oc2c(CN3CCN(C)CC3)c(O)ccc2c1=O do in these assays?
Runt-CBFb FRET: -1; HDAC3 inhib: -29; LANA-H2B inh: -3; CaV13 FRET inh: -8; Runt-SMMHC FRET: 2

What do the screens show for `Cc1ccccc1C1CC(c2ccc(F)cc2)Nc2nc(N)nn21` (stereo not given)?
Runt-CBFb FRET: 2; RanGTP-Imp inh: -3; HDAC3 inhib: -1; LANA-H2B inh: 3; CaV13 FRET inh: -13; Runt-SMMHC FRET: 4

How did COc1cc(NC(=O)C2CCN(S(=O)(=O)c3cccs3)CC2)cc(OC)c1 do in these assays?
RanGTP-Imp inh: inconclusive; HDAC3 inhib: 8; LANA-H2B inh: -2; CaV13 FRET inh: -5

How did CN1CCCN(C(=O)c2cccc(Br)c2)CC1 do in these assays?
RanGTP-Imp inh: 0; HDAC3 inhib: 3; LANA-H2B inh: 12*; CaV13 FRET inh: 11

Results for Cc1cc(C)c(S(=O)(=O)N2CCOC23CCN(S(C)(=O)=O)CC3)c(C)c1 ?
CaV13 FRET inh: -15

What do the screens show for `N#CCCN(CCC#N)C(=O)C1c2ccccc2Oc2ccccc21`?
RanGTP-Imp inh: -4; HDAC3 inhib: 0; LANA-H2B inh: 114*; CaV13 FRET inh: -3

How did C1CCc2c(c(N3CCOCC3)nc3sc4c(N5CCOCC5)nnnc4c23)C1 do in these assays?
CaV13 FRET inh: -5

What do the screens show for `COC(=O)c1cc(S(=O)(=O)N2CCN(c3ccc(F)cc3)CC2)c[nH]1`?
RanGTP-Imp inh: 5; HDAC3 inhib: -10; LANA-H2B inh: 1; CaV13 FRET inh: -3

What do the screens show for `C/C(=C\c1ccccc1)C(=O)n1nnc2ccccc21`?
Runt-CBFb FRET: 1; RanGTP-Imp inh: 6; HDAC3 inhib: 28*; LANA-H2B inh: 2; CaV13 FRET inh: -8; Runt-SMMHC FRET: -2

Results for Cn1c(N)c(C(=O)COC(=O)c2cccs2)c(=O)n(C)c1=O ?
Runt-CBFb FRET: 4; RanGTP-Imp inh: -4; HDAC3 inhib: 2; LANA-H2B inh: 2; Runt-SMMHC FRET: 0

Results for O=c1oc2ccccc2cc1-c1csc(Cc2nc(-c3ccc(Cl)cc3)cs2)n1 ?
Runt-CBFb FRET: -2; RanGTP-Imp inh: 5; LANA-H2B inh: -4; CaV13 FRET inh: -2; Runt-SMMHC FRET: -16

Results for COc1cc(-c2nnc(SCc3cc(=O)oc4cc(O)c(O)cc34)o2)cc(OC)c1OC ?
Runt-CBFb FRET: 67*; RanGTP-Imp inh: 9; HDAC3 inhib: -7; LANA-H2B inh: 2; CaV13 FRET inh: -7; Runt-SMMHC FRET: 59*

How did COc1ccc2oc(C(=O)N3CCN(C(=O)c4ccco4)CC3)c(C)c2c1 do in these assays?
HDAC3 inhib: 3; LANA-H2B inh: 20*; CaV13 FRET inh: -6

Results for COC(=O)C1C2CC3c4[nH]c5cc(OC)ccc5c4CCN3CC2CC(OC(=O)CC(C)=O)C1OC (stereo not given) ?
CaV13 FRET inh: -10

How did Cc1nccn1-c1ccc(C=O)cc1 do in these assays?
Runt-CBFb FRET: 3; RanGTP-Imp inh: 3; HDAC3 inhib: -10; LANA-H2B inh: 3; CaV13 FRET inh: -7; Runt-SMMHC FRET: 11

How did CCOC(=O)C1=C(C)NC(C)=C(C(=O)OCC)C1c1cccc(C)n1 do in these assays?
Runt-CBFb FRET: 2; RanGTP-Imp inh: 3; HDAC3 inhib: -6; LANA-H2B inh: 1; CaV13 FRET inh: -4; Runt-SMMHC FRET: 5

What do the screens show for `CCC(CC)C1=NN2C(=N)/C(=C/c3ccc(OC(=O)c4ccco4)cc3)C(=O)N=C2S1`?
RanGTP-Imp inh: 0; HDAC3 inhib: 32*; LANA-H2B inh: 5; CaV13 FRET inh: -3

How did Cc1cccn2c(=O)c3cc(C(=O)NCc4ccc(F)cc4)c(=N)n(CC4CCCO4)c3nc12 (stereo not given) do in these assays?
RanGTP-Imp inh: 185*; HDAC3 inhib: -180; LANA-H2B inh: 3; CaV13 FRET inh: 7

What do the screens show for `O=C(NCc1ccc2c(c1)OCO2)c1ccc(NC(=O)C2CCCO2)cc1` (stereo not given)?
Runt-CBFb FRET: 0; RanGTP-Imp inh: -3; HDAC3 inhib: 3; LANA-H2B inh: -3; CaV13 FRET inh: -6; Runt-SMMHC FRET: -2

Results for COc1ccccc1N(C(=O)CNS(=O)(=O)c1ccccc1)C(C(=O)NCc1ccco1)C(C)C (stereo not given) ?
Runt-CBFb FRET: -3; RanGTP-Imp inh: -11; CaV13 FRET inh: 0; Runt-SMMHC FRET: -8

What do the screens show for `CCn1nc(NC(=O)C(C)(C)C)c2cc3cccc(C)c3nc21`?
RanGTP-Imp inh: 47*; HDAC3 inhib: -7; LANA-H2B inh: 8; CaV13 FRET inh: -13

How did CCc1ccc(-c2cc(C(F)(F)F)n3nc(C(=O)Nc4cnn(Cc5ccc(C)cc5)c4)cc3n2)s1 do in these assays?
Runt-CBFb FRET: -50; RanGTP-Imp inh: 39*; HDAC3 inhib: 1; LANA-H2B inh: -2; Runt-SMMHC FRET: -4

Results for COc1ccc(C2C(C#N)=C(N)Oc3cc(O)ccc32)cc1OC (stereo not given) ?
Runt-CBFb FRET: 10; RanGTP-Imp inh: 56*; HDAC3 inhib: -12; LANA-H2B inh: -3; Runt-SMMHC FRET: 42

How did CCc1nnc(NS(=O)(=O)c2ccc(N/C=C/C(=O)c3ccc(OC)cc3)cc2)s1 do in these assays?
Runt-CBFb FRET: 11; RanGTP-Imp inh: 3; HDAC3 inhib: 0; LANA-H2B inh: 1; CaV13 FRET inh: -5; Runt-SMMHC FRET: 50*

Results for COc1ccccc1CNC(=O)c1cnc2ccccn2c1=O ?
Runt-CBFb FRET: 1; RanGTP-Imp inh: -1; HDAC3 inhib: 11; LANA-H2B inh: 1; CaV13 FRET inh: -7; Runt-SMMHC FRET: 2

Results for CN(CCC#N)C(=O)COC(=O)C1c2ccccc2Oc2ccccc21 ?
RanGTP-Imp inh: 0; HDAC3 inhib: -2; LANA-H2B inh: -5; CaV13 FRET inh: -4

What do the screens show for `CCOC(=O)c1cc2c(=O)n3cccc(C)c3nc2n(Cc2ccccc2Cl)c1=N`?
Runt-CBFb FRET: 126*; Runt-SMMHC FRET: 65*
